Results filed as inconclusive are left out.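 The calls were made as follows, unless noted: active = RAM network inhibition above 8.4% in each of two replicates, 3 SD over the compound average; inconclusive = above 8.4% inhibition in only one replicate; inactive = 8.4% inhibition or less in each replicate.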
What was measured:
[1] = OD615 S. cerevisiae growth inhibition, permissive medium, pilot counter-assay, permissive growth control for S. cerevisiae lifespan shortening project (AID 705;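 active = growth inhibition above 25% in both replicates, a cutoff set 3 SD above the mean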); settings: OD615, 24 h, at 10 µM, active compounds read high
In short: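 System: S. cerevisiae with engineered DeaD lifespan system / Measured by: absorbance (optical density) at 615 nm / Read-out: reduction in yeast growth (OD615) / Times: 4 h cell pre-growth, 24 h exposure at 30 °C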

[2] = Restrictive medium S. cerevisiae growth inhibition, OD615, pilot screen of yeast lifespan reduction project, restrictive growth control (AID 706;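 active = growth inhibition above a set limit, 3 SD over mean compound inhibition, in both replicates, cut at about 43% in these data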;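 also: modified DeaD lifespan yeast strain shifted to restrictive glucose medium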); settings: OD615, 48 h, at 10 µM, active compounds read high
In short: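 System: Engineered S. cerevisiae DeaD strain | Buffer or medium: Glucose-based CSMM-D restrictive medium | Schedule: 4 h pre-incubation, 48 h exposure at 30 °C | Technique: Optical density at 615 nm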

[3] = viability gain of MRP-1-high H69AR cells under doxorubicin, pilot screen, MRP-1 activator project, CellTiter-Glo, duplicate (AID 807;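 active = viability increase at or above a cutoff of the median across tested compounds plus 3 SD, cut at about 8.5% in these data, passing the limit was not always enough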;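 also: compound pretreatment 18-22 h then 72 h combined with doxorubicin; 0% = doxorubicin alone and 100% = vehicle without doxorubicin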); settings: H69AR viability with doxorubicin, CellTiter-Glo luminescence; at 10 µM; active compounds read high
[4] = inhibitors of the yeast RAM network, pilot screen, dse1pr::URA3 reporter, 5-FOA selection (AID 869;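 active = inhibition over a set limit, the all-compound mean plus 3 SD, in both replicate runs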;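 also: 0% = DMSO wells with no growth and 100% = 10 µM 1-NA-PP1 with full growth; RAM network block rescues cells from 5-FOA so hits raise OD615 growth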); settings: S. cerevisiae dse1pr::URA3 5-FOA growth, OD615, 2 d; at 10 µM; active compounds read high; strain carries analog-sensitive mutant Cbk1 kinase
[5] = RAM signaling pathway blockade in yeast – S. cerevisiae, Pdr1DBD-CYC8 efflux-inhibited sensitized strain, primary screen (AID 1298);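 also: 0% = DMSO untreated cells without growth and 100% = 10 µM 1-NA-PP1 full growth; higher means more yeast growth rescued from 5-FOA killing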; settings: S. cerevisiae cbk1-as DSE1-URA3 strain, 5-FOA growth OD615, 2 d; at 50 µM; active compounds read high
[6] = growth suppression of PTEN-deleted HCT116, pilot screen, cell-based, HCT116 clonal line, CellTiter-Glo (AID 824;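 active = viability at or below 27.92% in each of two runs, the all-compound median minus 4 SD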;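 also: 0% = 20 µM Hyamine control and 100% = vehicle cell control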); settings: 60 h, at 10 µM, active compounds read low
[7] = growth suppression of beta-catenin knockout HCT116, pilot screen, human colon tumor cells (AID 823;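 active = cell viability at or below a set limit in both duplicate runs, the limit being the all-compound median minus 4 SD, cut at about 23% in these data, passing the limit was not always enough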;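 also: 0% = wells killed by 20 µM Hyamine and 100% = untreated DMSO cell wells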); settings: CellTiter-Glo, 60 h, at 10 µM, active compounds read low

CSc1nc(N2CCN(CCO)CC2)c2sc3nc(-c4ccco4)c4c(c3c2n1)CCC4
inactive: growth inhibition [1] -5.56% | growth inhibition [2] -10.7% | viability increase [3] -8.19% | inhibition [4] -1.67% | RAM network inhibition [5] -2.9%

Cc1ccccc1CN1C(=O)C(O)(CC(=O)c2ccncc2)c2ccccc21 (stereo unspecified)
inactive: growth inhibition [1] -11.4% | growth inhibition [2] -5.55% | viability increase [3] -5.61% | inhibition [4] 1.28% | RAM network inhibition [5] 5.38%

O=C(CSc1oc(-c2ccc(F)cc2)nc1S(=O)(=O)c1ccc(F)cc1)NCC1CCCO1 (stereo unspecified)
inactive: growth inhibition [1] -8.11% | growth inhibition [2] -3.3% | viability increase [3] -7.22% | inhibition [4] 1.05% | RAM network inhibition [5] 6.87%

Cc1cc(S(=O)(=O)N2CCN(Cc3ccc4c(c3)OCO4)CC2)cc(C)c1N1CCCC1=O
inactive: growth inhibition [1] -10.6% | growth inhibition [2] -19.3% | viability increase [3] -3.13% | viability [6] 53.6% | inhibition [4] -0.21% | RAM network inhibition [5] 0.73%

O=S(=O)(NCCc1csc(-c2cccnc2)n1)c1ccc2c(c1)OCCO2
inactive: growth inhibition [1] -5.61% | growth inhibition [2] 8.38% | viability increase [3] -0.72% | viability [6] 95.5% | inhibition [4] 1.71% | RAM network inhibition [5] -0.63%

O=C(Cn1c(=O)oc2cc(S(=O)(=O)N3CCCC3)ccc21)NCc1ccccn1
inactive: growth inhibition [1] 8.21% | growth inhibition [2] 0.96% | viability [7] 107% | viability [6] 104% | inhibition [4] 1.01% | RAM network inhibition [5] -0.87%

O=C(CSc1nc(-c2ccco2)cc(C(F)(F)F)n1)Nc1ccc(C(=O)N2CCCCC2)cc1
inactive: growth inhibition [1] 0.645% | growth inhibition [2] -0.65% | viability increase [3] -2.87% | inhibition [4] 1.97% | RAM network inhibition [5] 3.42%

Cc1noc(C)c1CSc1nnc(-c2cc(Cl)ccc2Cl)n1N
inactive: growth inhibition [1] 8.57% | growth inhibition [2] 8.54% | viability increase [3] -2.82% | viability [6] 95% | inhibition [4] 1.9% | RAM network inhibition [5] 2.06%

O=C(Nc1nnc(-c2cccs2)o1)c1cccc(F)c1
inactive: growth inhibition [1] -18.7% | growth inhibition [2] 9.29% | viability increase [3] -1.42% | inhibition [4] 0.745% | RAM network inhibition [5] 3.47%

Cc1nc(N2CCN(Cc3ccc4c(c3)OCO4)CC2)c2oc3ccccc3c2n1
inactive: growth inhibition [1] -0.195% | growth inhibition [2] -1.24% | viability increase [3] -4.93% | inhibition [4] 2% | RAM network inhibition [5] 4.68%

CCN1CCN(c2cc(C)c3cc(NC(=O)c4ccc(Br)o4)ccc3n2)CC1
inactive: growth inhibition [1] -8.91% | growth inhibition [2] -15.6% | viability increase [3] -8.37% | inhibition [4] 1.75% | RAM network inhibition [5] 0.84%

CCOC(=O)C1=C(C)N=c2s/c(=C\c3ccncc3)c(=O)n2C1c1ccc2c(c1)OCO2 (stereo unspecified)
inactive: growth inhibition [1] -12% | growth inhibition [2] 23.8% | viability increase [3] -7.87% | inhibition [4] 3.46% | RAM network inhibition [5] 8.86%

COC(=O)C1=C(C)N(c2ccc(F)cc2)C(=O)C1
inactive: growth inhibition [1] -6.78% | growth inhibition [2] -12.3% | viability increase [3] -2.11% | viability [6] 93.6% | inhibition [4] 1.19% | RAM network inhibition [5] -0.26%

OC(COc1ccc(C2C=CCC2)cc1)CN1CCCCC1 (stereo unspecified)
inactive: growth inhibition [1] 0.36% | growth inhibition [2] -8.12% | viability increase [3] -4.7% | inhibition [4] 1.75% | RAM network inhibition [5] 3.83%

Cc1ccc(N2C(=O)Nc3ccc(Br)cc3C2(O)C(=O)NCCCN(C)C)cc1C (stereo unspecified)
inactive: growth inhibition [1] -7.06% | growth inhibition [2] -9.65% | viability [7] 91.7% | viability [6] 98.7% | inhibition [4] 0.615% | RAM network inhibition [5] 3.58%

C=CCn1c(SC(CCO)C(=O)NCc2ccco2)nc2sc3c(c2c1=O)CCC3 (stereo unspecified)
inactive: growth inhibition [1] -8.84% | growth inhibition [2] 0.375% | viability increase [3] -5.67% | viability [6] 84.7% | inhibition [4] 1.2% | RAM network inhibition [5] 5.12%

Cc1csc(NC(=O)NC2(C(F)(F)F)Oc3ccccc3O2)n1
inactive: growth inhibition [1] -6.66% | growth inhibition [2] 0.47% | viability increase [3] -6.08% | viability [6] 84.3% | inhibition [4] 0.995% | RAM network inhibition [5] 5.12%

Cc1cc(N2CCN(S(=O)(=O)c3ccc(Cl)cc3)CC2)c2ccccc2n1
inactive: growth inhibition [1] -3.2% | growth inhibition [2] -2.46% | viability increase [3] -2.62% | inhibition [4] -0.15% | RAM network inhibition [5] 2.74%

CCc1ccc(C2CC(c3ccccc3C)n3nc(N)nc3N2)cc1 (stereo unspecified)
inactive: growth inhibition [1] 7.95% | growth inhibition [2] -3.1% | viability [7] 87.5% | viability [6] 79.6% | inhibition [4] 0.19% | RAM network inhibition [5] 6.27%

CC(Oc1ccc(Cl)cc1)C(=O)Nc1nccs1 (stereo unspecified)
inactive: growth inhibition [1] -5.8% | growth inhibition [2] -5.78% | viability increase [3] -1.86% | viability [6] 87% | inhibition [4] 1.31% | RAM network inhibition [5] 2.7%

COc1ccc(-n2c(Cc3cc(=O)[nH]c(=O)[nH]3)nnc2SCC(=O)N2CCC(C)CC2)cc1
inactive: growth inhibition [1] -11.5% | growth inhibition [2] 4.4% | viability [7] 98.2% | viability [6] 96.9% | inhibition [4] 2.92% | RAM network inhibition [5] 0.47%

Reference: PubChem BioAssay
